Measurements: BindingDB's records for doi:10.1128/AAC.00669-08 (Tibotec, 2008)

What was measured:
[1] = target: DNA polymerase beta (Homo sapiens, UniProt P06746); assay: Inhibition of human DNA polymerase beta
Method in brief: (§1)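 Each enzyme–compound pair was tested in duplicate over 0.8 to 100 μM, with 100 μM as the highest dose. Each run included a no-inhibitor control, a solvent dilution (0.016 to 2% DMSO) and the relevant reference inhibitor. Percent inhibition at 100 μM was recorded for polymerase γ.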

[2] = target: T1, DNA polymerase subunit gamma-1 (Homo sapiens, UniProt P54098); assay: Inhibition of human DNA polymerase gamma; method in brief: as §1
T1 sequence (P54098 whole entry): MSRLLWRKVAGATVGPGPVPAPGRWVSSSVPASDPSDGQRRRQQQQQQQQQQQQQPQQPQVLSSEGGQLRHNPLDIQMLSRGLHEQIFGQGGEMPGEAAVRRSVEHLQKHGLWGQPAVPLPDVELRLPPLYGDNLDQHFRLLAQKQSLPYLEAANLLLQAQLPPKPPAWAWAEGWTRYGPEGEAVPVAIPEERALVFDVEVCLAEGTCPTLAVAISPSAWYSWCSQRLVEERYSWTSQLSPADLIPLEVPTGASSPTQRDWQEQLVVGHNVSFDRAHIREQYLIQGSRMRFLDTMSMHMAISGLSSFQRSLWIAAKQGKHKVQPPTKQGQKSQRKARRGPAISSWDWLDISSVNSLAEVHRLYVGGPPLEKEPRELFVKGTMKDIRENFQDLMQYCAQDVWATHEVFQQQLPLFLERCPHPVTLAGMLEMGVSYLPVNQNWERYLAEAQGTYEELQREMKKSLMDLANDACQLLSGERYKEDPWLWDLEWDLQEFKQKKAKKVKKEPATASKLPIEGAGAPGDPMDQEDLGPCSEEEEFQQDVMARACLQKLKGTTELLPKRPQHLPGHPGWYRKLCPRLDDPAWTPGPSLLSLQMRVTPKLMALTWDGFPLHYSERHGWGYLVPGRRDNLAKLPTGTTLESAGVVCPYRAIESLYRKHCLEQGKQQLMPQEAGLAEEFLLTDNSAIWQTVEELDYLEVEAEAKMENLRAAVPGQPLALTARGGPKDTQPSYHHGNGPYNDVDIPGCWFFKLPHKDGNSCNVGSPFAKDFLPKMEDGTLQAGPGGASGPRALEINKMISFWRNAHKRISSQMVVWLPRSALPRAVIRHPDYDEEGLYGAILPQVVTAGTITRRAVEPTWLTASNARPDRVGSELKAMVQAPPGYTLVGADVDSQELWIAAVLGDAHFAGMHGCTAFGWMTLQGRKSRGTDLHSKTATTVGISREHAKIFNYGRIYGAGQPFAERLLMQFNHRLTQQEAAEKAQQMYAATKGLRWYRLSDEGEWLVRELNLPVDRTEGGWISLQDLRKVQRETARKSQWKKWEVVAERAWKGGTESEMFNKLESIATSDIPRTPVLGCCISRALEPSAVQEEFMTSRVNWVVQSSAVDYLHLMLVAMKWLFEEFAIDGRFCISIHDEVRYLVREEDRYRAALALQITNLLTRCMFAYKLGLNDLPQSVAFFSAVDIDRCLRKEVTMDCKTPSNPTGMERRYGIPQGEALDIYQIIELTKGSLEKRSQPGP

[3] = target: T2, DNA polymerase alpha catalytic subunit (Homo sapiens, UniProt P09884); assay: Inhibition of human DNA polymerase alpha; method in brief: as §1
T2 sequence (P09884 whole entry): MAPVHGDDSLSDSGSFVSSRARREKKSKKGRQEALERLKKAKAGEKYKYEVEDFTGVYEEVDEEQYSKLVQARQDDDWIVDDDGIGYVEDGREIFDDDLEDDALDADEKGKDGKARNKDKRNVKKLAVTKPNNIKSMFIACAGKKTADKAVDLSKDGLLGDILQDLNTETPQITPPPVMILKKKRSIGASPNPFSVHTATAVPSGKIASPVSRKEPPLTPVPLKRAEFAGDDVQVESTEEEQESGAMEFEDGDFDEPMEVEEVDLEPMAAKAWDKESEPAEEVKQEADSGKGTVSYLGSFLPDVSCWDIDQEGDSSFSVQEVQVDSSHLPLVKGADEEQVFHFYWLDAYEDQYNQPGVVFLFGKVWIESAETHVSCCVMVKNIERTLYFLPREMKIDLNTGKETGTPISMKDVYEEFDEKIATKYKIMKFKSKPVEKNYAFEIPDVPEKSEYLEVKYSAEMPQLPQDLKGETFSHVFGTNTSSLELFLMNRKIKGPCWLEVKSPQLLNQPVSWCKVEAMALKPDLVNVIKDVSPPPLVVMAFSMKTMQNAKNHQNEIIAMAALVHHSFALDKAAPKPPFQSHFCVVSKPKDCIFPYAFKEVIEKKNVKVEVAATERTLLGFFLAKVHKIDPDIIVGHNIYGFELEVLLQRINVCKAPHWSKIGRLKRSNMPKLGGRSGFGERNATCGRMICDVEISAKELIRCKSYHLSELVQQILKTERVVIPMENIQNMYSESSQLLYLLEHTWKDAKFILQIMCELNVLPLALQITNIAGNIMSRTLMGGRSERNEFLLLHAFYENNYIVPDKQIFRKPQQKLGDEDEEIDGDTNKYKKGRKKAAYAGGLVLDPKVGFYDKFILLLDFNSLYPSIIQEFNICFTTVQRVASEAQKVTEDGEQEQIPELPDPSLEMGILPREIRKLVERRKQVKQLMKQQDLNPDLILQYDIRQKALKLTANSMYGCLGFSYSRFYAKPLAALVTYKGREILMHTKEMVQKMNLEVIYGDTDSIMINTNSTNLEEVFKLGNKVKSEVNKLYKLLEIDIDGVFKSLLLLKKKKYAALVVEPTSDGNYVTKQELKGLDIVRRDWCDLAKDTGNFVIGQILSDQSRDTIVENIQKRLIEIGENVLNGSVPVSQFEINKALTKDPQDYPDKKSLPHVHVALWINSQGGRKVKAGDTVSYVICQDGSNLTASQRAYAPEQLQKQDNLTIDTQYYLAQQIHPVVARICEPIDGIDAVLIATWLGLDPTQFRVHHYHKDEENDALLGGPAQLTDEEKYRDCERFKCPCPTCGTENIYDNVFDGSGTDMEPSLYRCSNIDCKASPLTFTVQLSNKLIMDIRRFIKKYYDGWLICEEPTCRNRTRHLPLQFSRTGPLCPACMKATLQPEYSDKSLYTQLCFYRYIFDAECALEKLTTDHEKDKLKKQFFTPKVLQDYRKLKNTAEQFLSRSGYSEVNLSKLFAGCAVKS

[4] = target: T3, Translocator protein (Homo sapiens, UniProt P30536); assay: (§2) Inhibition of peripheral benzodiazepine BZD receptor by radioligand binding assay
T3 sequence (P30536 whole entry): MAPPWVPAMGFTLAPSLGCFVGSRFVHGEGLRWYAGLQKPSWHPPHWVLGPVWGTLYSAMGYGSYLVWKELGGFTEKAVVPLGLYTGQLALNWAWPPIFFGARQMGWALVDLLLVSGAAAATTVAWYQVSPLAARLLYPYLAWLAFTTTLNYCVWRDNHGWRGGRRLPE
Method in brief: (§3)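 Radioligand binding assays for the GABA-A central BZD receptor and the peripheral BZD receptor were run as a single experiment in duplicate.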

[5] = target: T3, Translocator protein; assay: as §2; method in brief: as §3; remark: listed apart in the source

Row | SMILES | IC50 [1] | IC50 [2] | IC50 [3] | IC50 [4] | IC50 [5]
1 | CC(=O)N1c2ccccc2N=C2CC(C)(C)CC(=O)C2C1c1ccc(Cl)cc1Cl (stereo not drawn) [10-acetyl-11-(2,4-dichlorophenyl)-3,3-dimethyl-2,3,4,5,10,11-hexahydro-1H-dibenzo[b,e][1,4]diazepin-1-one] | > 100 µM | > 100 µM | > 100 µM |  | 
2 | COc1ccc(C2C3C(=O)CC(C)(C)CC3=Nc3ccccc3N2C(C)=O)cc1OCc1ccccc1 (stereo not drawn) [10-acetyl-11-(3-(benzyloxy)-4-methoxyphenyl)-3,3-dimethyl-2,3,4,5,10,11-hexahydro-1H-dibenzo[b,e][1,4]diazepin-1-one] | > 100 µM | > 100 µM | > 100 µM |  | 
3 | CC(=O)N1c2cccc(O)c2N=C2CC(C)(C)CC(=O)C2C1c1ccc(OCc2ccccc2)cc1Cl (stereo not drawn) [10-acetyl-11-(4-(benzyloxy)-2-chlorophenyl)-6-hydroxy-3,3-dimethyl-2,3,4,5,10,11-hexahydro-1H-dibenzo[b,e][1,4]diazepin-1-one] |  |  |  | > 30 µM | > 30 µM
